Test results: ChEMBL document CHEMBL4364260, “Discovery of Ziresovir as a Potent, Selective, and Orally Bioavailable Respiratory Syncytial Virus Fusion Protein Inhibitor” (J Med Chem, 2019)
Activity calls are given as the source filed them. The rule behind the calls is not given here.

Columns and labels:
[1] = Half-life in CD-1 mouse lung at 10 mg/kg/day, po administered via gavage and measured up to 24 hrs by LC/MS/MS analysis; format: ADME, organism-based
[2] = Half-life in Sprague-Dawley rat at 2 mg/kg, iv; format: ADME, organism-based; settings: in vivo
How it was run: (§1)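 Rat single-dose PK: 2 mg/kg iv and 10 mg/kg po. Compound was given as a solution in 5% DMSO/40% PEG400/55% of 0.9% saline. Plasma CL, Vss, iv half-life, AUC and oral bioavailability were reported.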

[3] = Oral bioavailability in Sprague-Dawley rat at 10 mg/kg; format: ADME, organism-based; settings: in vivo; how it was run: as §1
[4] = Half-life in cynomolgus monkey at 2 mg/kg, iv; format: ADME, organism-based, Macaca fascicularis; settings: in vivo
How it was run: (§2)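 Cynomolgus monkeys got single doses of 2 mg/kg iv and 10 mg/kg po as a solution in 12.5% captisol in water. Plasma CL, Vss, iv T1/2, AUC and oral F were derived.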

[5] = Clearance in cynomolgus monkey at 2 mg/kg, iv or 10 mg/kg, po; format: ADME, organism-based, Macaca fascicularis; settings: in vivo; how it was run: as §2
[6] = system: Enterovirus; assay: Antiviral activity against Rhinovirus infected in human Hep2 cells assessed as reduction in virus induced cytopathic effect after 5 days by CCK-8 assay; format: functional, organism-based
[7] = Antiviral activity against Human respiratory syncytial virus B 821 clinical isolates infected in human Hep2 cells assessed as reduction in virus induced cytopathic effect in presence of 10% FBS after 5 days by CCK-8 assay; format: functional, cell-based; settings: human respiratory syncytial virus, 821, HEp-2, 120 h
How it was run: (§3)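 HEp-2 cells seeded at 6000/well and infected the next day at MOI 0.02, a dose that gives about 90% CPE by day 5. Serial compound dilutions were present throughout, in standard medium with 10% FBS. Viability was read by CCK-8 at day 5, and EC50 is the concentration that cuts CPE by 50%.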

[8] = system: Fusion glycoprotein F0 (Human respiratory syncytial virus A (strain A2)), P03420 [D489A]; assay: Inhibition of Human respiratory syncytial virus Fusion protein D489A mutant expressed in Hep2 cells as reduction in virus induced cytopathic effect by CCK-8 assay; format: cell-based
How it was run: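 HEp-2 cells were seeded at 6000/well and infected with plaque-purified RSV carrying the F-protein mutation (D486N or D489A) at MOI 0.04, with serially diluted compound. Viability was read by CCK-8 absorbance at 450 nm/650 nm, and EC50/EC90 were derived from protection against virus-induced cytopathic effect.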

[9] = Antiviral activity against Human respiratory syncytial virus A 1177 clinical isolates infected in human Hep2 cells assessed as reduction in virus induced cytopathic effect in presence of 10% FBS after 5 days by CCK-8 assay; format: functional, cell-based; settings: human respiratory syncytial virus, 1177, HEp-2, 120 h; how it was run: as §3
[10] = Volume of distribution at steady state in CD-1 mouse at 5 mg/kg, iv or 50 mg/kg, po; format: ADME, organism-based; settings: in vivo, read-out: Vdss
How it was run: (§4)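 Single-dose PK in CD-1 mice: 5 mg/kg iv, 50 mg/kg po. Dosed as a solution in 5% DMSO, 40% PEG400, 55% of 0.9% NaCl. Plasma CL, Vss, iv T1/2, AUC and F were derived.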

[11] = Oral bioavailability in cynomolgus monkey at 10 mg/kg; format: ADME, organism-based, Macaca fascicularis; settings: in vivo; how it was run: as §2
[12] = AUC (0 to 24 hrs) in Wistar-Han rat at 10 mg/kg, po administered as single dose via gavage and measured up to 24 hrs by LC/MS/MS analysis; format: ADME, organism-based; parameters: dose 10 mg/kg, time < 24 hr, route oral; settings: in vivo
How it was run: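 Single-dose PK in male Wistar-Han rats at 2 mg/kg iv or 10 mg/kg po, as a solution in 5% DMSO, 40% PEG400 and 55% 0.9% sodium chloride.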

[13] = Antiviral activity against Human respiratory syncytial virus A strain Long infected in BALB/c mouse assessed as log reduction in virus titer in lung at 50 mg/kg, po BID administered up to 8 hrs for 4 days relative to control; format: functional
How it was run: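 Six-week-old female BALB/c mice, housed specific-pathogen-free, were anesthetized intraperitoneally with ketamine/xylazine and given RSV Long strain intranasally (5×10^5 PFU in 100 µL). Oral dosing was twice daily (0 h and 8 h) for 4 days, 12 mice per group. Mice were then euthanized with CO₂ and lungs harvested for viral titer, compared with vehicle.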

[14] = Cmax in CD-1 mouse lung at 10 mg/kg/day, po administered via gavage and measured up to 24 hrs by LC/MS/MS analysis; format: ADME, organism-based; parameters: dose 10 mg/kg/day, route oral
[15] = system: Human orthopneumovirus; assay: Antiviral activity against Human respiratory syncytial virus B18537 infected in human Hep2 cells assessed as reduction in virus induced cytopathic effect in presence of 10% FBS after 5 days by CCK-8 assay; format: functional, organism-based; settings: subgroup B / strain 18537, HEp-2, 120 h; how it was run: as §3
[16] = Antiviral activity against Human respiratory syncytial virus A strain Long infected in human Hep2 cells assessed as reduction in virus induced cytopathic effect in presence of 10% FBS after 5 days by CCK-8 assay; format: functional, cell-based; settings: HEp-2, 120 h; how it was run: as §3
[17] = system: Human respirovirus 3; assay: Antiviral activity against Human parainfluenza virus 3 infected in human Hep2 cells assessed as reduction in virus induced cytopathic effect after 5 days by CCK-8 assay; format: functional, organism-based
[18] = AUC (0 to 24 hrs) in CD-1 mouse at 50 mg/kg, po; format: ADME, organism-based; parameters: dose 50 mg/kg, time < 24 hr, route oral; settings: in vivo
How it was run: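 Single-dose PK in mouse at 5 mg/kg iv or 50 mg/kg po, as a solution in 5% DMSO, 40% PEG400 and 55% 0.9% sodium chloride. Plasma AUC was taken from the oral arm, with CL, Vss, iv T1/2 and F also derived.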

[19] = Ratio of AUC (0 to 24 hrs) in lung to plasma of CD-1 mouse at 10 mg/kg, po administered via gavage by LC-MS/MS analysis; format: ADME, organism-based; settings: read-out: Ratio AUC
[20] = Tmax in CD-1 mouse lung at 10 mg/kg/day, po administered via gavage and measured up to 24 hrs by LC/MS/MS analysis; format: ADME, organism-based
[21] = Clearance in CD-1 mouse at 5 mg/kg, iv or 50 mg/kg, po; format: ADME, organism-based; settings: in vivo; how it was run: as §4
[22] = Cytotoxicity against human Hep2 cells assessed as reduction in cell viability after 5 days by CCK-8 assay; format: cell-based; settings: HEp-2 cells
How it was run: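 Uninfected HEp-2 cells (6000/well) were incubated 5 days with serially diluted compound. Viability was read by CCK-8, and CC50 is the concentration toxic to 50% of cells.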

[23] = Oral bioavailability in Wistar-Han rat at 10 mg/kg administered as single dose via gavage and measured up to 24 hrs by LC/MS/MS analysis; format: ADME, organism-based; settings: in vivo
How it was run: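 Male Wistar-Han rats, single dose, 2 mg/kg iv and 10 mg/kg po, run by standard procedures.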

[24] = molecular target: Fusion glycoprotein F0 (human respiratory syncytial virus) (UniProt Q89535); assay: Inhibition of Human respiratory syncytial virus Fusion protein assessed as reduction in protein-induced syncytia formation at 0.1 uM after 3 days by microscopic method relative to control
How it was run: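 Serially diluted compound was added to cells expressing RSV-F. Cell-cell fusion (syncytia) was scored by microscopy three days after compound addition.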

## Cc1ccc2nc(N3CCS(=O)(=O)c4ccccc4C3)nc(NCC3(N)COC3)c2c1 [ZIRESOVIR]
[1]
  half-life: 3.31 h
[2]
  half-life: 1.2 h
[3]
  bioavailability: 32%
[4]
  half-life: 1 h
[5]
  clearance: 26 mL/min/kg
[6]
  Activity: inactive
[7]
  EC50: 3 nM
  EC90: 8 nM
[8]
  EC90: 10000 nM
[9]
  EC50: 4 nM
  EC90: 7 nM
[10]
  Vd: 6.3 L/kg
[11]
  bioavailability: 22%
[12]
  AUC(0-t) at 24 h: 906 ng·h/mL
[13]
  FC: 1.9
[14]
  Cmax: 22700 ng/mL
[15]
  EC50: 2 nM
  EC90: 3 nM
[16]
  EC50: 3 nM
  EC90: 5 nM
[17]
  Activity: inactive
[18]
  AUC(0-t) at 24 h: 1970 ng·h/mL
[19]
  Kp: 8.6
[20]
  Tmax: 1 h
[21]
  clearance: 277 mL/min/kg
[22]
  CC50 at 120 h: > 100000 nM
[23]
  bioavailability: 32%
[24]
  inhibition: 100%
